Results taken from ChEMBL document CHEMBL5625195, “Identification of novel tetrahydroquinoxaline derived phenyl ureas as modulators of the hepatitis B virus nucleocapsid assembly” (Eur J Med Chem, 2023).
Activity calls are given as the source filed them. The calls are words filed in the database; no cut-off is given here.

Key:
Hepatitis B virus [1] = test: Antiviral activity against HBV infected in AML12HBV10 cells assessed as change in core protein at 1 to 5 uM after 2 days by Northern blot hybridization; format: functional, organism-based; conditions: dose 1-5 µM, time 2.0 day
In short: (§1)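 AML12HBV10 cells in 24-well plates were kept with or without tetracycline for 24 h. Tet-maintained cells served as the no-pgRNA negative control. Cells were then mock (DMSO) or compound treated for 48 h. Total viral RNA and encapsidated pgRNA were read by Northern blot with rRNA as loading control. Core protein was read by Western blot (C-terminal 14-residue antibody, β-actin control), capsids by native particle gel assay, and replication intermediates by Southern blot.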

Hepatitis B virus [2] = test: Antiviral activity against HBV infected in AML12HBV10 cells assessed as decrease in capsid assembly at 1 to 5 uM after 2 days by Northern blot hybridization; format: functional, organism-based; conditions: dose 1-5 µM, time 2.0 day
In short: (§2)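 AML12HBV10 cells (mouse hepatocyte line carrying tetracycline-inducible, envelope-deficient HBV genome) in 24-well plates. Tetracycline was removed for 24 h before treatment; tetracycline-maintained cells served as negative control. Cells were mock (DMSO) or compound treated for a further 48 h. Intracellular capsids and core-associated DNA were resolved by native agarose gel particle assay.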

Hepatitis B virus [3] = test: Antiviral activity against HBV infected in AML12HBV10 cells assessed as change in total viral RNA at 1 to 5 uM after 2 days by Northern blot hybridization; format: functional, organism-based; conditions: dose 1-5 µM, time 2.0 day; in short: as §1
AML12 = test: Cytotoxicity against mouse AML12 cells assessed as reduction in cell viability incubated for 48 hrs by MTT assay; format: toxicity, cell-based; conditions: aml12, 48 h
In short: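 Stable AML12HBV10 hepatocytes (AML12-derived), cultured without tetracycline, were exposed to 2-fold serial dilutions (50 μM to 1.56 μM) for 48 h. Viability was inspected microscopically and quantified by MTT. CC50 was the concentration lowering viability by 50%.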

Hepatitis B virus [4] = test: Antiviral activity against HBV infected in AML12HBV10 cells assessed as decrease in viral DNA replication at 1 to 5 uM after 2 days by Northern blot hybridization; format: functional, organism-based; conditions: dose 1-5 µM, time 2.0 day; in short: as §1
Hepatitis B virus [5] = test: Antiviral activity against HBV infected in AML12HBV10 cells assessed as reduction viral replication incubated for 48 hrs; format: functional, organism-based; conditions: AML12HBV10, 48 h
In short: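 AML12HBV10 cells were seeded at 2 x 10^4 per well without tetracycline. After one day, 2-fold serial dilutions (10 μM to 0.08 μM) were applied for 48 h. Lysates were denatured, neutralized and dot-blotted, then hybridized with a 32P-labelled riboprobe specific for HBV minus-strand DNA and read by phosphorimager. EC50 was the concentration reducing HBV DNA by 50%.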

Hepatitis B virus [6] = test: Antiviral activity against HBV infected in AML12HBV10 cells assessed as decrease in encapsidated pgRNA at 1 to 5 uM after 2 days by Northern blot hybridization; format: functional, organism-based; conditions: dose 1-5 µM, time 2.0 day
In short: (§3)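 AML12HBV10 cells were induced by tetracycline withdrawal for 24 h, then mock (DMSO) or compound treated for 48 h, with tetracycline-maintained cells as negative control. Encapsidated pgRNA was detected by Northern blot hybridization, using ribosomal RNA as loading control.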

Hepatitis B virus [7] = test: Antiviral activity against HBV infected in AML12HBV10 cells assessed as reduction in encapsidated pgRNA at 2 uM after 2 days by Northern blot hybridization; format: functional, organism-based; conditions: time 2.0 day; in short: as §3
Hepatitis B virus [8] = test: Antiviral activity against HBV infected in AML12HBV10 cells assessed as accumulation of capsid at 5 uM after 2 days by Northern blot hybridization; format: functional, organism-based; conditions: time 2.0 day; in short: as §2
Hepatitis B virus [9] = test: Antiviral activity against HBV infected in AML12HBV10 cells assessed as decrease in capsid assembly at 2 uM after 2 days by Northern blot hybridization; format: functional, organism-based; conditions: time 2.0 day; in short: as §2
Hepatitis B virus [10] = test: Antiviral activity against HBV infected in AML12HBV10 cells assessed as reduction in viral DNA replication at 2 uM after 2 days by Northern blot hybridization; format: functional, organism-based; conditions: time 2.0 day; in short: as §1
Hepatitis B virus [11] = test: Antiviral activity against HBV infected in AML12HBV10 cells assessed as reduction in encapsidated pgRNA at 5 uM after 2 days by Northern blot hybridization; format: functional, organism-based; conditions: time 2.0 day; in short: as §3
Hepatitis B virus [12] = test: Antiviral activity against HBV infected in AML12HBV10 cells assessed as reduction in viral DNA replication at 5 uM after 2 days by Northern blot hybridization; format: functional, organism-based; conditions: time 2.0 day; in short: as §1
Hepatitis B virus [13] = test: Antiviral activity against HBV infected in AML12HBV10 cells assessed as change in capsids at 1 uM after 2 days by Northern blot hybridization; format: functional, organism-based; conditions: time 2.0 day; in short: as §2
Hepatitis B virus [14] = test: Antiviral activity against HBV infected in AML12HBV10 cells assessed as change in capsid associated viral DNA at 1 uM after 2 days by Northern blot hybridization; format: functional, organism-based; conditions: time 2.0 day; in short: as §2
Hepatitis B virus [15] = test: Antiviral activity against HBV infected in AML12HBV10 cells assessed as change in total viral RNA at 1 uM after 2 days by Northern blot hybridization; format: functional, organism-based; conditions: time 2.0 day; in short: as §1
Hepatitis B virus [16] = test: Antiviral activity against HBV infected in AML12HBV10 cells assessed as change in encapsidated pgRNA at 1 uM after 2 days by Northern blot hybridization; format: functional, organism-based; conditions: time 2.0 day; in short: as §3
Hepatitis B virus [17] = test: Antiviral activity against HBV infected in AML12HBV10 cells assessed as change in core protein at 1 uM after 2 days by Northern blot hybridization; format: functional, organism-based; conditions: time 2.0 day; in short: as §1
Hepatitis B virus [18] = test: Antiviral activity against HBV infected in AML12HBV10 cells assessed as change in DNA replication intermediates at 1 uM after 2 days by Northern blot hybridization; format: functional, organism-based; conditions: time 2.0 day; in short: as §1

SMILES: O=C(Nc1ccc(F)c(Cl)c1)N1CCNc2ccccc21
- Activity (Hepatitis B virus [1]): inactive
- Activity (Hepatitis B virus [2]): Active
- Activity (Hepatitis B virus [3]): inactive
- CC50 (AML12): > 100000 nM
- Activity (Hepatitis B virus [4]): Active
- EC50 (Hepatitis B virus [5]): 510 nM
- Activity (Hepatitis B virus [6]): Active

SMILES: COC(=O)C1=C(C)NC(c2ncc(F)cc2F)=N[C@H]1c1ccc(F)cc1Cl
- Activity (Hepatitis B virus [7]): Active
- Activity (Hepatitis B virus [8]): Active
- Activity (Hepatitis B virus [9]): Active
- Activity (Hepatitis B virus [10]): Active

SMILES: CCC(C)NS(=O)(=O)c1ccc(F)c(C(=O)Nc2ccc(F)c(F)c2)c1 (centres undefined)
- Activity (Hepatitis B virus [11]): Active
- Activity (Hepatitis B virus [12]): Active

SMILES: C=C1[C@H](CO)[C@@H](O)C[C@@H]1n1cnc2c(=O)[nH]c(N)nc21
- Activity (Hepatitis B virus [13]): inactive
- Activity (Hepatitis B virus [14]): Active
- Activity (Hepatitis B virus [15]): inactive
- Activity (Hepatitis B virus [16]): inactive
- Activity (Hepatitis B virus [17]): inactive
- Activity (Hepatitis B virus [18]): Active
